Experiments:
[1] = folding enthalpy; higher = less favourable; fluorescence melt of hairpins on a sequencing array, two-state fit; conditions: sodium 0.088 M
Procedure, shortened: (§1)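 Cy3 signals were normalised both to pre-quench Cy3 and to control constructs. They came from library hairpins carrying annealed Cy3 and quencher oligos on a sequenced MiSeq flow cell, imaged in 50 mM Na-HEPES pH 8.0, 25 mM NaCl, in 2.5 °C steps up to 60 °C. Bootstrapped two-state fits gave melting temperature and folding enthalpy, and four replicates were combined by inverse variance. Fitted temperatures were then raised by 9.35 °C to match UV melts.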

[2] = melting temperature; fluorescence melt of hairpins on a sequencing array, two-state fit, raised by 9.35 °C to match UV melts; conditions: sodium 0.088 M
Procedure, shortened: as §1

| Sequence | folding enthalpy [1] | Tm [2] |
| --- | --- | --- |
| GAATTGCGAAAGCAGTTC (((.(((....))).))) | -30.3 kcal/mol | 51.5 °C |
| GAATTGGAAACAATTC ((((((....)))))) | -35.6 kcal/mol | 47.3 °C |
| GAATTGGGAAACCAACTC ((.((((....)))).)) | -10.9 kcal/mol | 26 °C |
| GAATTGGGAAACTGATTC ((((..(....)..)))) | -13.2 kcal/mol | 25.6 °C |
| GAATTTGGAAACAAGTTC (((.(((....))).))) | -28.8 kcal/mol | 33.8 °C |
| GAATTTGGAAACGAATTC (((((.(....).))))) | -35.8 kcal/mol | 38.8 °C |
| GACAAACCGAAAGGTGTC (((..(((....)))))) | -19.8 kcal/mol | 43.2 °C |
| GACAAACGAAAGTTAGTC (((.(((....))).))) | -30.9 kcal/mol | 44.3 °C |
| GACAAAGGAAACTTCGTC (((.(((....))).))) | -17 kcal/mol | 26.7 °C |
| GACAAAGGAAACTTTGCC (.(((((....))))).) | -21.6 kcal/mol | 33.3 °C |
| GACAACGAAAGTTAGTC ((((((....))).))) | -24.7 kcal/mol | 42.4 °C |
| GACAACGAAAGTTCGGTC ((((((....)))..))) | -17.7 kcal/mol | 30.7 °C |
| GACAACGAAAGTTCGTC ((((((....))).))) | -21 kcal/mol | 42.6 °C |
| GACAACGAAAGTTGTC ((((((....)))))) | -24.8 kcal/mol | 67.9 °C |
| GACAACGAAAGTTTAGTC ((((((....)))..))) | -16 kcal/mol | 30.4 °C |
| GACAACGAAAGTTTGGTC ((((((....)))..))) | -16.4 kcal/mol | 32.9 °C |
| GACAACGAAAGTTTTGTC ((((((....)))..))) | -24.7 kcal/mol | 31.8 °C |
| GACAACGGAAACGTCGTC (((.(((....))).))) | -29.5 kcal/mol | 43.4 °C |
| GACAACGGAAACGTTGCC (.(((((....))))).) | -17.4 kcal/mol | 44.9 °C |
| GACAAGCGAAAGCTCGTC (((.(((....))).))) | -21 kcal/mol | 49.3 °C |
| GACAAGGGAAACTTTGTC (((((.(....).))))) | -27.1 kcal/mol | 36.9 °C |
| GACAATGCGAAAGCAGTC (((..(((....)))))) | -14 kcal/mol | 40.4 °C |
| GACAATGGAAACATCGTC (((.(((....))).))) | -26.4 kcal/mol | 32.5 °C |

| Sequence | folding enthalpy [1] | Tm [2] |
| --- | --- | --- |
| GACACCGAAAGGTAGTC ((((((....))).))) | -22.5 kcal/mol | 50.1 °C |
| GACACCGAAAGGTCCGTC ((((((....)))..))) | -16.9 kcal/mol | 31.4 °C |
| GACACCGAAAGGTGGTC ((((((....))).))) | -12.8 kcal/mol | 55.6 °C |
| GACACCGAAAGGTGTGTC ((((((....)))..))) | -11.3 kcal/mol | 61.6 °C |
| GACACCGAAAGGTTGTC ((((((....))).))) | -25.3 kcal/mol | 53.2 °C |
| GACACGGAAACGTGTC ((((((....)))))) | -34.9 kcal/mol | 67.7 °C |
| GACACGGGAAACCGCATC ((..(((....)))..)) | -11.1 kcal/mol | 20.4 °C |
| GACACTGCGAAAGCAGTC (((..(((....)))))) | -8.12 kcal/mol | 31.4 °C |
| GACAGACGAAAGTCCGTC (((.(((....))).))) | -26 kcal/mol | 47.5 °C |
| GACAGAGAAATCTGTC ((((((....)))))) | -33.2 kcal/mol | 50.9 °C |
| GACAGAGGAAACTCTGCC (.(((((....))))).) | -15.5 kcal/mol | 41.9 °C |
| GACAGAGGAAACTCTGTC (((((((....))))))) | -41.3 kcal/mol | 60.6 °C |
| GACAGAGGAAACTTTGTC ((((.((....)).)))) | -25.3 kcal/mol | 36.7 °C |
| GACAGCACGAAAGTGGTC (((..(((....)))))) | -13.7 kcal/mol | 36 °C |
| GACAGCCGAAAGGCAGTC (((.(((....))).))) | -22.5 kcal/mol | 60.1 °C |
| GACAGCCGAAAGGCCGTC (((.(((....))).))) | -18.7 kcal/mol | 55 °C |
| GACAGCGAAAGCTGCGTC ((((((....)))..))) | -10.1 kcal/mol | 48 °C |
| GACAGCGAAAGCTTGTC ((((((....))).))) | -22 kcal/mol | 52.6 °C |
| GACAGCGGAAACGCTGCC (.(((((....))))).) | -11.5 kcal/mol | 52.6 °C |
| GACAGTGGAAACACCATC ((..(((....)))..)) | -10.3 kcal/mol | 19.9 °C |
| GACATAACGAAAGTTGTC (((..(((....)))))) | -25 kcal/mol | 37.4 °C |
| GACATACGAAAGTAGGTC (((.(((....))).))) | -39.1 kcal/mol | 52.7 °C |
| GACATAGAAATATGTC ((((((....)))))) | -30 kcal/mol | 45.5 °C |

| Sequence | folding enthalpy [1] | Tm [2] |
| --- | --- | --- |
| GACATCCGAAAGGAAGTC (((.(((....))).))) | -36.6 kcal/mol | 48.8 °C |
| GACATCGAAAGATGTC ((((((....)))))) | -39.7 kcal/mol | 64.4 °C |
| GACATCGGAAACGATATC ((.((((....)))).)) | -21.9 kcal/mol | 31.6 °C |
| GACATCGGAAACGATGTC (((((((....))))))) | -44 kcal/mol | 66.6 °C |
| GACATGCGAAAGCAAGTC (((.(((....))).))) | -25.5 kcal/mol | 53.3 °C |
| GACCAACGAAAGTTAGTC (((.(((....))).))) | -26 kcal/mol | 38.8 °C |
| GACCAAGGAAACCTGGTC (((((.(....).))))) | -33.4 kcal/mol | 47.2 °C |
| GACCACGAAAGTGACGTC ((((((....)))..))) | -16.5 kcal/mol | 37.5 °C |
| GACCACGAAAGTGTAGTC ((((((....)))..))) | -18.6 kcal/mol | 41.1 °C |
| GACCACGAAAGTGTTGTC ((((((....)))..))) | -18.7 kcal/mol | 34.4 °C |
| GACCACGGAAACACGGTC ((((..(....)..)))) | -30.3 kcal/mol | 35.3 °C |
| GACCAGCGAAAGCTTGTC (((.(((....))).))) | -24 kcal/mol | 47.8 °C |
| GACCAGGGAAACCTGGTC (((((((....))))))) | -34.4 kcal/mol | 67.5 °C |
| GACCATGAAAATGGTC ((((((....)))))) | -36.9 kcal/mol | 61.8 °C |
| GACCCACGAAAGTGTGTC (((.(((....))).))) | -27.4 kcal/mol | 48.9 °C |
| GACCCAGGAAACCGGGTC (((((.(....).))))) | -32.8 kcal/mol | 52.9 °C |
| GACCCCGAAAGGGACGTC ((((((....)))..))) | -17 kcal/mol | 40.4 °C |
| GACCCCGAAAGGGCGGTC ((((((....)))..))) | -17.2 kcal/mol | 45.9 °C |
| GACCCCGAAAGGGCGTC ((((((....))).))) | -36.6 kcal/mol | 56.7 °C |
| GACCCCGGAAACGGGACC (..((((....))))..) | -8.3 kcal/mol | 28.1 °C |
| GACCCGCGAAAGCGTGTC (((.(((....))).))) | -24 kcal/mol | 52.6 °C |
| GACCCGGGAAACCGGATC ((.((((....)))).)) | -16.3 kcal/mol | 43.2 °C |
| GACCCTACGAAAGTAGTC (((..(((....)))))) | -11.3 kcal/mol | 28 °C |

| Sequence | folding enthalpy [1] | Tm [2] |
| --- | --- | --- |
| GACCCTGGAAACAGGATC ((.((((....)))).)) | -21.8 kcal/mol | 37.6 °C |
| GACCGAACGAAAGTTGTC (((..(((....)))))) | -17 kcal/mol | 29.5 °C |
| GACCGACGAAAGTCGTC (((.(((....)))))) | -10.6 kcal/mol | 45 °C |
| GACCGAGAAATCGGTC ((((((....)))))) | -34.4 kcal/mol | 59.6 °C |
| GACCGCGAAAGCGCGTC ((((((....))).))) | -21 kcal/mol | 63.1 °C |
| GACCGCGAAAGCGTCGTC ((((((....)))..))) | -13.5 kcal/mol | 53.1 °C |
| GACCGCGGAAACGCGGCC (.(((((....))))).) | -10.1 kcal/mol | 52.5 °C |
| GACCGGCGAAAGCCAGTC (((.(((....))).))) | -20.2 kcal/mol | 50.7 °C |
| GACCGGGGAAACCCGACC (..((((....))))..) | -11.4 kcal/mol | 30 °C |
| GACCGTCCGAAAGGAGTC (((..(((....)))))) | -11.8 kcal/mol | 28.6 °C |
| GACCGTGGAAACACGGCC (.(((((....))))).) | -13.2 kcal/mol | 50.9 °C |
| GACCTACGAAAGTATGTC (((.(((....))).))) | -33.4 kcal/mol | 41 °C |
| GACCTAGGAAACCAGGTC (((((.(....).))))) | -35.3 kcal/mol | 45 °C |
| GACCTAGGAAACTAGGTC (((((((....))))))) | -42 kcal/mol | 60.5 °C |
| GACCTGAAAAGGTC (((((....))))) | -27.9 kcal/mol | 59 °C |
| GACCTGCGAAAGCAGTC (((.(((....)))))) | -12.2 kcal/mol | 48.5 °C |
| GACCTGCGAAAGCATGTC (((.(((....))).))) | -28.4 kcal/mol | 49.9 °C |
| GACCTGGGAAACCAAGTC (((.(((....))).))) | -29.7 kcal/mol | 33.4 °C |
| GACGAACGAAAGTTTGTC (((.(((....))).))) | -43.7 kcal/mol | 54.2 °C |
| GACGAAGGAAACCTCGTC (((((.(....).))))) | -33 kcal/mol | 46 °C |
| GACGACGAAAGTCACGTC ((((((....)))..))) | -19.6 kcal/mol | 41.1 °C |
| GACGACGAAAGTCAGGTC ((((((....)))..))) | -19.9 kcal/mol | 44.3 °C |

From the array DNA melting data of Ke et al. (doi:10.1101/2024.01.08.574731)
